Test results as given in the M2OR odorant receptor database.

How the values were obtained:
Conditions in all cases: stereoisomer not certain
OR8H1 (Homo sapiens) = OR8H1 (Homo sapiens) (UniProt Q8NGG4)
Procedure, shortened: (§1)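 Each entry records the cell line, G-protein, co-transfected protein and tags used. Methods varied with the source, often transient luciferase assays in mammalian cell lines. A receptor–molecule pair is called responsive (active) if the original authors judged its signal statistically different from baseline and non-responsive (inactive) otherwise.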

OR8H2 (Homo sapiens) = OR8H2 (Homo sapiens) (UniProt Q8N162)
Procedure, shortened: as §1

OR8H3 (Homo sapiens) = OR8H3 (Homo sapiens) (UniProt Q8N146)
Procedure, shortened: as §1

OR8I2 (Homo sapiens) = OR8I2 (Homo sapiens) (UniProt Q8N0Y5)
Procedure, shortened: as §1

OR8J1 (Homo sapiens) = OR8J1 (Homo sapiens) (UniProt Q8NGP2)
Procedure, shortened: as §1

OR8J2 (Homo sapiens) = OR8J2 (Homo sapiens) (UniProt Q8NGG1)
Procedure, shortened: as §1

OR8J3 (Homo sapiens) = OR8J3 (Homo sapiens) (UniProt Q8NGG0)
Procedure, shortened: as §1

OR8H2 H120Y Y169C V284M = tested on: OR8H2 H120Y Y169C V284M
Procedure, shortened: as §1

OR8H3 = tested on: OR8H3
Procedure, shortened: as §1

OR8J1 = tested on: OR8J1
Procedure, shortened: as §1

Measured: odorant receptor agonist call

Sequence of OR8H2 (Homo sapiens) (Q8N162 whole entry): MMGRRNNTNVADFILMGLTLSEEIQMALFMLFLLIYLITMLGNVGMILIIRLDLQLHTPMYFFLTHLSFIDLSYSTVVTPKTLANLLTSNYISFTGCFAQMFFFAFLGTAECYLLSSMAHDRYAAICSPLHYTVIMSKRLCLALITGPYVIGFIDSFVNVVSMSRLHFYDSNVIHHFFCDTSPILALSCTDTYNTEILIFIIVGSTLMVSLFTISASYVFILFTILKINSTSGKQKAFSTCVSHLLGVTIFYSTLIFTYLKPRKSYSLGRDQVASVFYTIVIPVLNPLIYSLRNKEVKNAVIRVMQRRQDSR
Sequence of OR8J1 (Homo sapiens) (Q8NGP2 whole entry): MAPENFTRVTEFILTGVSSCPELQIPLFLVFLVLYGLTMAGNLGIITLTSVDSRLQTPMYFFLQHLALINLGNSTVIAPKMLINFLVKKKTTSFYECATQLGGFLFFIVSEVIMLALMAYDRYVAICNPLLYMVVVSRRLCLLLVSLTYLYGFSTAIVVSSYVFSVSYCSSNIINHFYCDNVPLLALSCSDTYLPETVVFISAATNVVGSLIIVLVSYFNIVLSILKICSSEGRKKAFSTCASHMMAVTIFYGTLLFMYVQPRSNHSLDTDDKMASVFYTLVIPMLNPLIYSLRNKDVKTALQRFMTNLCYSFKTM
Sequence of OR8H3 (Homo sapiens) (Q8N146 whole entry): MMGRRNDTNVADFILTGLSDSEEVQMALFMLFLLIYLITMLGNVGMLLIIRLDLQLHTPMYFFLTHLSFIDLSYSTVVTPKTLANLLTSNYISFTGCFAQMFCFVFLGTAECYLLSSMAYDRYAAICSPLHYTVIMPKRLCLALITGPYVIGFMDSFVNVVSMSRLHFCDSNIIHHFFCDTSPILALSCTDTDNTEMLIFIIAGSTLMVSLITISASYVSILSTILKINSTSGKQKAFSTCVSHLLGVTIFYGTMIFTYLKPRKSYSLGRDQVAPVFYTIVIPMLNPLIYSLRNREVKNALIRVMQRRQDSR
Sequence of OR8J3 (Homo sapiens) (Q8NGG0 whole entry): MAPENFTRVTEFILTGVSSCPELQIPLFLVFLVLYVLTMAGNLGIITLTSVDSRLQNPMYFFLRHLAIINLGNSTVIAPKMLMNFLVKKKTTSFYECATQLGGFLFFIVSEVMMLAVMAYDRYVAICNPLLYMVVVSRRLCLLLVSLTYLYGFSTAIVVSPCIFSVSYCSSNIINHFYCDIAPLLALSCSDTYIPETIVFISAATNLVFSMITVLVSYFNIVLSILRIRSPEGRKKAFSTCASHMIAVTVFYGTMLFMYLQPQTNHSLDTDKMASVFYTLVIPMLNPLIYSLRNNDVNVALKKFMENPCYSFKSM
Sequence of OR8H1 (Homo sapiens) (Q8NGG4 whole entry): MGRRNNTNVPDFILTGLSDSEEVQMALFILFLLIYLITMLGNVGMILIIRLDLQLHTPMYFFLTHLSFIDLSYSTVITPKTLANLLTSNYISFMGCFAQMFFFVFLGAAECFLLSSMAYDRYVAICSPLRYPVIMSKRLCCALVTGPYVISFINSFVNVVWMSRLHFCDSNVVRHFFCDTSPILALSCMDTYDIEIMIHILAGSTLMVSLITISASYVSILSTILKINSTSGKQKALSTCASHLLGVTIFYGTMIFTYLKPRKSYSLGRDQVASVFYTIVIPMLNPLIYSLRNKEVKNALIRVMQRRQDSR
Sequence of OR8I2 (Homo sapiens) (Q8N0Y5 whole entry): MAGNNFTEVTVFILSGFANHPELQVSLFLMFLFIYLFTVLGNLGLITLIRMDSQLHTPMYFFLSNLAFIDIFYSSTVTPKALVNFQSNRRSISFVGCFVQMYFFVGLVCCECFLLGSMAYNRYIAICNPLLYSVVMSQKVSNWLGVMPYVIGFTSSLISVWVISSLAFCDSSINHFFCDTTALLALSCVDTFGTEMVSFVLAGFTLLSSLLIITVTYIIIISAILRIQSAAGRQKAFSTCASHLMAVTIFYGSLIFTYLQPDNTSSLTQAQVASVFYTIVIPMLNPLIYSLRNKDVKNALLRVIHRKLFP
Sequence of OR8J1 (as listed by the source): as the sequence (Q8NGP2 whole entry) above, with Y120C counted along it
Sequence of OR8J2 (Homo sapiens) (Q8NGG1 whole entry): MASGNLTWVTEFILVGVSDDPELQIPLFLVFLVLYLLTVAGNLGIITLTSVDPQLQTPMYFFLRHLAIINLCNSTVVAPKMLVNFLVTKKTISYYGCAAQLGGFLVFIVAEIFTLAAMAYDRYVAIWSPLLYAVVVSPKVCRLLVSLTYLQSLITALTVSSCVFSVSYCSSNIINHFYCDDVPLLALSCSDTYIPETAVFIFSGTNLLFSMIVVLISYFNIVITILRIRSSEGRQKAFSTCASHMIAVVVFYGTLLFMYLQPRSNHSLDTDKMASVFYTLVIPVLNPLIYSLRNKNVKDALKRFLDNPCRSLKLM
Sequence of OR8H3 (as listed by the source): as the sequence (Q8N146 whole entry) above, with P137S counted along it

Cc1c([N+](=O)[O-])c(C)c([N+](=O)[O-])c(C(C)(C)C)c1[N+](=O)[O-]
not listed: OR8H2 H120Y Y169C V284M | OR8H3 | OR8J1
inactive: all other assays above

C=CCOC(=O)Cc1ccccc1
not listed: OR8J2 (Homo sapiens)
inactive: all other assays above
